Measurements as given in ChEMBL document CHEMBL4351018, “Novel phenanthridin-6(5H)-one derivatives as potent and selective BET bromodomain inhibitors: Rational design, synthesis and biological evaluation” (Eur J Med Chem, 2019).

These compounds were tested against Bromodomain-containing protein 4 (Homo sapiens, UniProt O60885) (assay: Inhibition of recombinant human His-tagged BRD4 bromodomain 1/2 (2 to 1362 residues) expressed in […] insect cells using biotinylated H4(1 to 21)K5/8/12/16Ac peptide as substrate preincubated for 30 mins followed by substrate addition and measured after 30 mins by Alpha screen assay). Details: not given.

In order of falling IC50:
1. O=C(Nc1ccc2[nH]c(=O)c3ccccc3c2c1)c1ccccc1  18.6 µM
2. O=c1[nH]c2ccc(NS(=O)(=O)c3ccc4c(c3)CCO4)cc2c2ccccc12  13.1 µM
3. O=C(Nc1ccccc1)Nc1ccc2[nH]c(=O)c3ccccc3c2c1  9.93 µM
4. O=c1[nH]c2ccc(NS(=O)(=O)c3ccc4ccccc4c3)cc2c2ccccc12  7.23 µM
5. O=c1[nH]c2ccc(NS(=O)(=O)c3cccs3)cc2c2ccccc12  6.74 µM
6. CCCS(=O)(=O)Nc1ccc2[nH]c(=O)c3ccccc3c2c1  6.71 µM
7. O=c1[nH]c2ccc(NS(=O)(=O)C3CCCC3)cc2c2ccccc12  6.17 µM
8. O=C(Nc1ccc2[nH]c(=O)c3ccccc3c2c1)Oc1ccccc1  6.02 µM
9. O=c1[nH]c2ccc(NS(=O)(=O)C3CCCCC3)cc2c2ccccc12  5.92 µM
10. CCCCS(=O)(=O)Nc1ccc2[nH]c(=O)c3ccccc3c2c1  5.54 µM
11. O=c1[nH]c2ccc(NS(=O)(=O)Cc3ccccc3)cc2c2ccccc12  5.17 µM
12. N#Cc1cccc(S(=O)(=O)Nc2ccc3[nH]c(=O)c4ccccc4c3c2)c1  1.79 µM
13. O=c1[nH]c2ccc(NS(=O)(=O)c3ccccc3)cc2c2ccccc12  1.64 µM
14. COc1ccc(S(=O)(=O)Nc2ccc3[nH]c(=O)c4ccccc4c3c2)cc1  1.32 µM
15. O=c1[nH]c2ccc(NS(=O)(=O)c3ccccc3Cl)cc2c2ccccc12  1.25 µM
16. CC(C)(C)c1ccc(S(=O)(=O)Nc2ccc3[nH]c(=O)c4ccccc4c3c2)cc1  1.13 µM
17. COc1cc(Cl)ccc1S(=O)(=O)Nc1ccc2oc(=O)ccc2c1  0.93 µM
18. O=c1[nH]c2ccc(NS(=O)(=O)c3ccc(Cl)cc3)cc2c2ccccc12  0.85 µM
19. O=c1[nH]c2ccc(NS(=O)(=O)c3cccc(Cl)c3)cc2c2ccccc12  0.79 µM
20. COc1ccccc1S(=O)(=O)Nc1ccc2[nH]c(=O)c3ccccc3c2c1  0.48 µM

The compounds below were run on A549 (assay: Antiproliferative activity against human A549 cells incubated for 48 hrs by MTT assay). Details: A549, 48 h.
Format: functional, cell-based
Procedure, shortened: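 Cells kept in DMEM or RPMI 1640 with 10% FBS at 37 °C, 5% CO2. MTT added for 4 h at 37 °C, formazan dissolved in DMSO, OD read at 570 nm. Survival % taken relative to blank and control wells. Triplicate runs; IC50 from curve fit.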

For `COc1cc(Cl)ccc1S(=O)(=O)Nc1ccc2oc(=O)ccc2c1`, the IC50 was 4.63 µM.
